Data set [1] relates to Mycobacterium tuberculosis. Nature of the data set: Antimycobacterial activity against Mycobacterium tuberculosis CNCTC My 331/88 after 14 days by microdilution method. The format is functional. To be noted: CNCTC My 331/88, 336 h. An outline of the steps: (§1)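 MIC determined by a dilution micromethod. Strains came from the Czech National Collection of Type Cultures, Prague. Compounds were added to the medium as DMSO solutions. Each inoculum was also plated in parallel on Löwenstein–Jensen medium to check its sterility and growth. The M. avium strain is identical with ATCC 25291 and resistant to INH.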

Data set [2] concerns Mycobacterium tuberculosis. Description: Antimycobacterial activity against Mycobacterium tuberculosis CNCTC My 331/88 after 21 days by microdilution method. The format is functional. To be noted: CNCTC My 331/88, 504 h. In a few lines: as §1
The subject of data set [3] is Mycobacterium avium. Description: Antimycobacterial activity against Mycobacterium avium CNCTC My 330/88 after 14 days by microdilution method. The format is functional. As to conditions: CNCTC My 330/88, 336 h. In a few lines:
as §1

Data set [4] has as its system Mycobacterium avium. Nature of the data set: Antimycobacterial activity against Mycobacterium avium CNCTC My 330/88 after 21 days by microdilution method. The format is functional. As to conditions: CNCTC My 330/88, 504 h. In a few lines:
as §1

The test system of data set [5] is Mycobacterium kansasii. Description: Antimycobacterial activity against Mycobacterium kansasii CNCTC My 235/80 after 14 days by microdilution method. As to conditions: CNCTC My 235/80, 336 h. The format is functional. In a few lines:
(§2)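 Dilution micromethod for MIC; compounds added to medium as DMSO solutions. Each strain also inoculated onto Löwenstein–Jensen medium to control inoculum sterility and growth. Strain 6509/96 is a clinical isolate; CNCTC strains from the Czech national type culture collection.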

Data set [6] deals with Mycobacterium kansasii. Description: Antimycobacterial activity against Mycobacterium kansasii CNCTC My 235/80 after 21 days by microdilution method. The format is functional. To be noted: CNCTC My 235/80, 504 h. In a few lines:
as §2

Data set [7] concerns Mycobacterium kansasii. Nature of the data set: Antimycobacterial activity against Mycobacterium kansasii 6509/96 after 14 days by microdilution method. The format is functional. To be noted: 6509/96, 336 h. An outline of the steps:
as §2

Data set [8] deals with Mycobacterium kansasii. Description: Antimycobacterial activity against Mycobacterium kansasii 6509/96 after 21 days by microdilution method. The format is functional. To be noted: 6509/96, 504 h. In a few lines:
as §2

The subject of another data set is HeLa. Nature of the data set: Cytotoxicity against human HeLa cells after 72 hrs by using methylene blue staining. The format is functional, cell-based. An outline of the steps:
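HeLa cells in RPMI 1640 with supplements, preincubated 48 h without compound. Compound dilutions were then applied to subconfluent monolayers for 72 h at 37 °C, 5% CO2. Cells were glutaraldehyde-fixed, stained with 0.05% methylene blue, eluted with 0.33 N HCl and read at OD 660 nm. CC50 taken at 50% intersection versus negative control.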

Another data set deals with K562. Description: Antiproliferative activity against human K562 cells after 72 hrs by celltiter-blue assay. The format is functional, cell-based. In a few lines: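 K-562 grown in RPMI 1640 with ultraglutamine, gentamicin, 10% heat-inactivated FBS at 37 °C; about 10,000 cells/well. Compounds dissolved in DMSO and diluted in DMEM, incubated 72 h at 37 °C, 5% CO2. Viability read by CellTiter-Blue resazurin reduction. GI50 taken where the dose-response curve crosses 50% of untreated control.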

For another data set, the system named is HUVEC. Description: Antiproliferative activity against HUVEC after 72 hrs by using methylene blue staining. The format is cell-based. To be noted: human. An outline of the steps: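 HUVEC in culture medium with ultraglutamine, gentamicin, 10% heat-inactivated FBS, 37 °C. Harvested in log phase by trypsinization; about 10,000 cells/well. Compounds in DMSO, diluted in DMEM, incubated 72 h at 37 °C, 5% CO2. Cells then glutaraldehyde-fixed, stained with 0.05% methylene blue for 15 min, eluted with 0.33 N HCl, OD 660 nm. GI50 taken at 50% intersection versus untreated control.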

SMILES strings stand for the structures. In brackets after ≈: the same amount, converted by molar mass.

Consider `Cc1ccc2oc(=O)n(Cc3ccccc3)c(=S)c2c1`, for which the MIC stood at 1 µM (≈ 0.283 µg/mL) in data set [1]; 1 µM (≈ 0.283 µg/mL) in data set [2]; 2 µM (≈ 0.567 µg/mL) against Mycobacterium avium [3]; 2 µM (≈ 0.567 µg/mL) against Mycobacterium avium [4]; 1 µM (≈ 0.283 µg/mL) in the data set with Mycobacterium kansasii [5]; 2 µM (≈ 0.567 µg/mL) with Mycobacterium kansasii [6]. Besides, the minimum inhibitory concentration (MIC) with Mycobacterium kansasii [7] was 1 µM (≈ 0.283 µg/mL); against Mycobacterium kansasii [8] it was 2 µM (≈ 0.567 µg/mL). For the same compound, the Activity entry with HeLa, with K562 and in the data set with HUVEC was “Toxic” throughout.

In the case of `O=c1oc2ccc(Br)cc2c(=S)n1Cc1ccccc1`, the MIC in [1] came to 1 µM (≈ 0.348 µg/mL); in data set [2], 2 µM (≈ 0.696 µg/mL); in the data set with Mycobacterium avium [3] it was 8 µM (≈ 2.79 µg/mL); in the data set on Mycobacterium avium [4] it was 8 µM (≈ 2.79 µg/mL); in the data set on Mycobacterium kansasii [5] it was 8 µM (≈ 2.79 µg/mL); with Mycobacterium kansasii [6], 8 µM (≈ 2.79 µg/mL). Besides, the MIC against Mycobacterium kansasii [7] worked out at 4 µM (≈ 1.39 µg/mL); in the data set with Mycobacterium kansasii [8] it was 8 µM (≈ 2.79 µg/mL). In addition, the Activity entry in the data set on HeLa, in the data set with K562 and with HUVEC was “Toxic” in each case.

Turning to `O=c1oc2ccc(Br)cc2c(=O)n1Cc1ccccc1`, the MIC in data set [1] was found to be 62.5 µM (≈ 20.8 µg/mL); in data set [2] it was 62.5 µM (≈ 20.8 µg/mL); against Mycobacterium avium [3], 62.5 µM (≈ 20.8 µg/mL); against Mycobacterium avium [4], 62.5 µM (≈ 20.8 µg/mL); in the data set on Mycobacterium kansasii [5], 62.5 µM (≈ 20.8 µg/mL); with Mycobacterium kansasii [6], 125 µM (≈ 41.5 µg/mL). Besides, the MIC is 62.5 µM (≈ 20.8 µg/mL) in the data set on Mycobacterium kansasii [7] and 125 µM (≈ 41.5 µg/mL) with Mycobacterium kansasii [8]. Further, the Activity result with HeLa, in the data set with K562 and in the data set with HUVEC was “Toxic” each time.

As for `O=c1oc2ccc(Cl)cc2c(=S)n1Cc1ccccc1`, the MIC in data set [1] came out at 1 µM (≈ 0.304 µg/mL); in [2] it was 2 µM (≈ 0.608 µg/mL); against Mycobacterium avium [3] it was 4 µM (≈ 1.22 µg/mL); against Mycobacterium avium [4], 8 µM (≈ 2.43 µg/mL); against Mycobacterium kansasii [5], 8 µM (≈ 2.43 µg/mL); with Mycobacterium kansasii [6], 8 µM (≈ 2.43 µg/mL). Moreover, the MIC against Mycobacterium kansasii [7] and against Mycobacterium kansasii [8] was 4 µM (≈ 1.22 µg/mL) in each case. The Activity entry with HeLa, in the data set on K562 and in the data set with HUVEC was “Toxic” each time.

On to `O=c1oc2ccc(Br)cc2c(=S)n1Cc1ccc(Cl)c(Cl)c1`, for which the MIC in [1] worked out at 2 µM (≈ 0.834 µg/mL); in data set [2] it was 4 µM (≈ 1.67 µg/mL); against Mycobacterium avium [3], 8 µM (≈ 3.34 µg/mL); with Mycobacterium avium [4], 8 µM (≈ 3.34 µg/mL); with Mycobacterium kansasii [5] it was 16 µM (≈ 6.67 µg/mL); in the data set with Mycobacterium kansasii [6], 16 µM (≈ 6.67 µg/mL). Moreover, the MIC against Mycobacterium kansasii [7] and in the data set on Mycobacterium kansasii [8] was 16 µM (≈ 6.67 µg/mL) throughout. Moreover, the Activity entry with HeLa, with K562 and in the data set on HUVEC was “Toxic” each time.

For `O=c1oc2ccc(Cl)cc2c(=O)n1Cc1ccccc1`, the minimum inhibitory concentration (MIC) in [1] turned out to be 62.5 µM (≈ 18 µg/mL); in data set [2], 125 µM (≈ 36 µg/mL); in the data set with Mycobacterium avium [3], 32 µM (≈ 9.21 µg/mL); against Mycobacterium avium [4] it was 62.5 µM (≈ 18 µg/mL); against Mycobacterium kansasii [5], 32 µM (≈ 9.21 µg/mL); against Mycobacterium kansasii [6], 62.5 µM (≈ 18 µg/mL). Moreover, the MIC against Mycobacterium kansasii [7] and against Mycobacterium kansasii [8] was 125 µM (≈ 36 µg/mL) each time. For the same compound, the Activity entry in the data set on HeLa, in the data set on K562 and in the data set with HUVEC was “Toxic” each time.

As to `O=c1oc2ccc(Cl)cc2c(=O)n1Cc1ccc(Cl)c(Cl)c1`, the MIC came out at 16 µM (≈ 5.71 µg/mL) in [1]; 16 µM (≈ 5.71 µg/mL) in data set [2]; 16 µM (≈ 5.71 µg/mL) in the data set with Mycobacterium avium [3]; 32 µM (≈ 11.4 µg/mL) with Mycobacterium avium [4]; 62.5 µM (≈ 22.3 µg/mL) against Mycobacterium kansasii [5]; 62.5 µM (≈ 22.3 µg/mL) against Mycobacterium kansasii [6]. Further, the minimal inhibitory concentration (MIC) in the data set with Mycobacterium kansasii [7] and in the data set with Mycobacterium kansasii [8] was 62.5 µM (≈ 22.3 µg/mL) each time. Also, the Activity result in the data set with HeLa, with K562 and in the data set on HUVEC was “Toxic” each time.

`O=c1oc2c(Cl)cc(Cl)cc2c(=S)n1Cc1ccc(Cl)c(Cl)c1`: the MIC worked out at 2 µM (≈ 0.814 µg/mL) in [1]; 2 µM (≈ 0.814 µg/mL) in data set [2]; 4 µM (≈ 1.63 µg/mL) against Mycobacterium avium [3]; 4 µM (≈ 1.63 µg/mL) against Mycobacterium avium [4]; 16 µM (≈ 6.51 µg/mL) with Mycobacterium kansasii [5]; 16 µM (≈ 6.51 µg/mL) against Mycobacterium kansasii [6]. In addition, the MIC with Mycobacterium kansasii [7] and against Mycobacterium kansasii [8] was 16 µM (≈ 6.51 µg/mL) throughout. In addition, the Activity entry in the data set with HeLa, in the data set with K562 and with HUVEC was “Toxic” throughout.

(Values after ChEMBL document CHEMBL1177835, “A note to the biological activity of benzoxazine derivatives containing the thioxo group” (Eur J Med Chem, 2010).)
